From PubChem BioAssay come the findings set out here.

Experiment [1] can be described thus: reduced viability of SK-BR-3 breast cancer cells – cell-based, 24 h, human, pilot screen (AID 572;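 active = viability at or below 10% of carrier control in both of two separate runs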;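 also: compound exposure lasted between 18 and 24 h rather than exactly 24 h; 100% = carrier-treated control wells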). As to conditions: SK-BR-3 viability, CellTiter-Glo luminescence, at 10 µM, stronger effect = lower value. For orientation: ATP-based viability assays read luminescence as a measure of living cells.
Experiment [2] can be described thus: HUVEC growth inhibition – cell-based, human, primary screen (AID 575;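 active = viability at or below 30% in both replicate assays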;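 also: 100% = median of untreated cell wells with 0.1% DMSO on each plate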). As to conditions: HUVEC proliferation, CellTiter-Glo luminescence, 72 h; at 10 µM; stronger effect = lower value. In outline: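 Test system – primary HUVEC, no more than 12 passages · Dosing – one dose, 10 µM final, 0.1% DMSO · Times – 72 h treatment at 37 °C · Measured by – ATP-based CellTiter-Glo luminescent read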

Experiment [3] can be described thus: H69AR cell proliferation blockers – human, duplicate replicates, primary screen (AID 580;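 active = viability at or under a set limit in both replicates, limit being median viability minus 3 SD, cut at about 48% in these data, passing the limit was not always enough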;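 also: 100% = mean luminescence of untreated wells and 0% = no signal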). As to conditions: H69AR lung tumor cells viability, ATP luminescence, 72 h; at 10 µM; stronger effect = lower value.
Experiment [4] in a line: MRP1 drug-resistance reversers in H69AR cells – cell-based, doxorubicin co-treatment, pilot screen (AID 601). As to conditions: CellTiter-Glo, 72 h, at 10 µM; for differential viability (reversal): stronger effect = higher value.
The nature of experiment [5]: yeast transport mutant growth inhibition pilot in 384-well plates, post-Golgi transport modulator project (AID 636; in the data active = inhibition above about 31%). To be noted: absorbance 615 nm, about 18 h, stronger effect = higher value.
Experiment [6] is described as follows: growth suppression of yeast trafficking mutant, preliminary HTS, modulators of trafficking downstream of Golgi apparatus project, 1536-format plate, OD 615 nm (AID 637; in the data active = inhibition above about 30%). To be noted: yeast transport mutant growth, absorbance 615 nm, 18 h; stronger effect = higher value.
Setting [7] is: H69AR cells + 2 uM doxorubicin, measured here: viability with 2 uM doxorubicin, stronger effect = lower value.
[8] abbreviates: H69AR cells, compound alone cytotoxicity.

One may read the viability as a read-out of living cells in per cent, often relative to untreated cells. Usually inhibition stands for the drop in the measured response relative to a control, in per cent.

Calls of active or inactive are those of the source.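 The calls were made as follows, unless noted: active = viability loss from added drug above about 55%, and viability with drug at most 40%, in both replicates (limit read from the data, passing the limit was not always enough); inconclusive = both conditions met in only one replicate; inactive = neither replicate meets both conditions.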

Take `Nc1nc(-c2ccc(Br)s2)c(Br)s1`: the viability was 100% (inactive) in experiment [1]; 61.3% (inactive) in experiment [2]; 94.3% (inactive) in experiment [3]; 84.5% in experiment [4] (setting [7]); 94.3% in experiment [4] (setting [8]). Further, in experiment [4] (H69AR cells + 2 uM doxorubicin), the differential viability (reversal) is 9.83% (inactive). The results for the inhibition in experiment [5] and in experiment [6] were 2.6% (inactive) and -0.16% (inactive), respectively.
As for `C[C@]12CC[C@@H]3c4ccc(O)cc4C(=O)C[C@H]3[C@@H]1CC[C@@H]2O`, the viability is 103% (inactive) in experiment [1]; 89.2% (inactive) in experiment [2]; 80.6% (inactive) in experiment [3]; 78.2% in experiment [4] (setting [7]); 80.6% in experiment [4] (setting [8]). The differential viability (reversal) in experiment [4] (H69AR cells + 2 uM doxorubicin) was 2.45% (inactive). Besides, the inhibition is -0.39% (inactive) in experiment [5] and 2.67% (inactive) in experiment [6].
Consider `O=C1C2CC=C(Cl)CC2C(=O)N1CNc1ccccn1` (configuration not stated), for which the viability in experiment [1] is 112% (inactive); in experiment [2] it was 108% (inactive); in experiment [3], 98.8% (inactive); in experiment [4] (setting [7]), 105%; in experiment [4] (setting [8]) it was 98.8%. Moreover, the differential viability (reversal) in experiment [4] (H69AR cells + 2 uM doxorubicin) is -6.09% (inactive). The values for the inhibition in experiment [5] and in experiment [6] were -2.05% (inactive) and 5.65% (inactive), respectively.
Consider `C(=N/n1c2ccccc2c2ccccc21)/c1ccco1`, for which the viability was 81% (inactive) in experiment [1]; 77.9% (inactive) in experiment [2]; 86.5% (inactive) in experiment [3]; 89.6% in experiment [4] (setting [7]); 86.5% in experiment [4] (setting [8]). In addition, in experiment [4] (H69AR cells + 2 uM doxorubicin), the differential viability (reversal) is -3.11% (inactive). In addition, the results for the inhibition in experiment [5] and in experiment [6] were -5.19% (inactive) and 0.49% (inactive), respectively.
Take `O=C(c1cnn2c(C(F)F)cc(-c3ccccc3)nc12)N1CCN2CCCC2C1` (configuration not stated): the viability was 103% (inactive) in experiment [1]; 103% (inactive) in experiment [2]; 79.1% (inactive) in experiment [3]; 80.8% in experiment [4] (setting [7]); 79.1% in experiment [4] (setting [8]). The differential viability (reversal) in experiment [4] (H69AR cells + 2 uM doxorubicin) was -1.71% (inactive). Besides, the inhibition in experiment [5] was -4.79% (inactive); in experiment [6], 1.82% (inactive).
As to `Cc1nnc(C)c2c(C)n(Cc3ccc4c(c3)OCO4)c(C)c12`, the viability in experiment [1] was 76% (inactive); in experiment [2] it was 91% (inactive); in experiment [3], 80.9% (inactive); in experiment [4] (setting [7]), 74.8%; in experiment [4] (setting [8]) it was 80.9%. The differential viability (reversal) in experiment [4] (H69AR cells + 2 uM doxorubicin) is 6.03% (inactive). For the same molecule, the inhibition in experiment [5] is -0.55% (inactive); in experiment [6] it was 24.5% (inactive).
As for `Cn1c(=O)[nH]c(=O)c2c1ncn2CCN1CCOCC1`, the viability in experiment [1] was 96% (inactive); in experiment [2], 102% (inactive); in experiment [3], 99.1% (inactive); in experiment [4] (setting [7]) it was 93.8%; in experiment [4] (setting [8]) it was 99.1%. In addition, in experiment [4] (H69AR cells + 2 uM doxorubicin), the differential viability (reversal) is 5.28% (inactive). Moreover, the inhibition in experiment [5] was -2.6% (inactive); in experiment [6], -1.48% (inactive).
On to `C=CCC1(O)C(=O)Nc2ccccc21` (configuration not stated), for which the viability was 93% (inactive) in experiment [1]; 108% (inactive) in experiment [2]; 98.2% (inactive) in experiment [3]; 79.4% in experiment [4] (setting [7]); 98.2% in experiment [4] (setting [8]). In addition, the differential viability (reversal) in experiment [4] (H69AR cells + 2 uM doxorubicin) is 18.9% (inactive). The inhibition in experiment [5] was -5.2% (inactive); in experiment [6], 1.82% (inactive).
As for `Cc1c(OCC(F)(F)F)ccnc1CS(=O)c1nc2ccccc2[nH]1` (configuration not stated), the viability is 99% (inactive) in experiment [1]; 100% (inactive) in experiment [2]; 93.8% (inactive) in experiment [3]; 89.5% in experiment [4] (setting [7]); 93.8% in experiment [4] (setting [8]). Moreover, the differential viability (reversal) in experiment [4] (H69AR cells + 2 uM doxorubicin) was 4.31% (inactive). Besides, the inhibition in experiment [5] is -1.69% (inactive); in experiment [6] it was 4.33% (inactive).
`CCn1cc(C(=O)NCc2ccco2)c(=O)c2cc(F)c(N3CCN(C(=O)c4ccco4)CC3)cc21`: the viability in experiment [1] is 94% (inactive); in experiment [2], 62.4% (inactive); in experiment [3] it was 58.6% (inactive); in experiment [4] (setting [7]) it was 17.7%; in experiment [4] (setting [8]) it was 58.6%. In addition, the differential viability (reversal) in experiment [4] (H69AR cells + 2 uM doxorubicin) is 40.8% (inactive). Moreover, the inhibition in experiment [5] was -7.4% (inactive); in experiment [6], -1.45% (inactive).
Take `COc1ccc(S(=O)(=O)Nc2ccccc2OC)cc1C`: the viability in experiment [1] is 107% (inactive); in experiment [2] it was 93.8% (inactive); in experiment [3], 83.1% (inactive); in experiment [4] (setting [7]) it was 90.2%; in experiment [4] (setting [8]) it was 83.1%. In experiment [4] (H69AR cells + 2 uM doxorubicin), the differential viability (reversal) was -7.08% (inactive). Also, the inhibition was 0% (inactive) in experiment [5] and 0.82% (inactive) in experiment [6].
On to `CCC1CCCCN1CCCNC(=O)c1ccc(CS(=O)(=O)Cc2ccccc2F)o1` (configuration not stated), for which the viability was 106% (inactive) in experiment [1]; 114% (inactive) in experiment [2]; 92.9% (inactive) in experiment [3]; 105% in experiment [4] (setting [7]); 92.9% in experiment [4] (setting [8]). In experiment [4] (H69AR cells + 2 uM doxorubicin), the differential viability (reversal) was -12.3% (inactive). The inhibition is -7.4% (inactive) in experiment [5] and 2.73% (inactive) in experiment [6].
In the case of `CCOC(=O)C1=C(c2ccccc2)N2CCS(=O)(=O)N=C2S1`, the viability in experiment [1] was 92% (inactive); in experiment [2], 96.9% (inactive); in experiment [3] it was 90.2% (inactive); in experiment [4] (setting [7]), 83.7%; in experiment [4] (setting [8]), 90.2%. The differential viability (reversal) in experiment [4] (H69AR cells + 2 uM doxorubicin) is 6.51% (inactive). Further, the inhibition in experiment [5] was -2.13% (inactive); in experiment [6], 0% (inactive).
With `COc1cc(C(=O)N2CCCC(c3nc(-c4cccs4)no3)C2)cc(OC)c1OC` (configuration not stated), the viability in experiment [1] was 90.5% (inactive); in experiment [2], 94.2% (inactive); in experiment [3], 89.7% (inactive); in experiment [4] (setting [7]), 69.4%; in experiment [4] (setting [8]), 89.7%. For the same molecule, in experiment [4] (H69AR cells + 2 uM doxorubicin), the differential viability (reversal) was 20.3% (inactive). The inhibition in experiment [5] is -1.05% (inactive); in experiment [6] it was 16% (inactive).
Consider `COc1ccc(C(=O)Nc2cccnc2)cc1C(=O)Nc1cccnc1`, for which the viability in experiment [1] was 150% (inactive); in experiment [2], 79.9% (inactive); in experiment [3] it was 97.4% (inactive); in experiment [4] (setting [7]), 94.6%; in experiment [4] (setting [8]), 97.4%. In addition, the differential viability (reversal) in experiment [4] (H69AR cells + 2 uM doxorubicin) is 2.72% (inactive). The values for the inhibition in experiment [5] and in experiment [6] were 7.53% (inactive) and -3% (inactive), respectively.
As for `O=C(Nc1ccccc1)N(CCCN1CCOCC1)Cc1cc2cc3c(cc2[nH]c1=O)OCCO3`, the viability in experiment [1] was 96% (inactive); in experiment [2] it was 82.3% (inactive); in experiment [3] it was 67.6% (inactive); in experiment [4] (setting [7]) it was 64.9%; in experiment [4] (setting [8]) it was 67.6%. In addition, the differential viability (reversal) in experiment [4] (H69AR cells + 2 uM doxorubicin) is 2.71% (inactive). Moreover, the figures for the inhibition in experiment [5] and in experiment [6] were 2.13% (inactive) and 3.45% (inactive), respectively.
For the molecule `CCN(C(=O)c1ccnc(C(C)(C)C)c1)c1ccccc1`, the viability in experiment [1] was 88% (inactive); in experiment [2] it was 94.4% (inactive); in experiment [3], 79.2% (inactive); in experiment [4] (setting [7]), 83.3%; in experiment [4] (setting [8]), 79.2%. Further, the differential viability (reversal) in experiment [4] (H69AR cells + 2 uM doxorubicin) is -4.02% (inactive). Also, the values for the inhibition in experiment [5] and in experiment [6] were -6.85% (inactive) and 2% (inactive), respectively.
In the case of `c1ccc2c(NC3CCCC3)nnc(NC3CCCC3)c2c1`, the viability in experiment [1] is 60% (inactive); in experiment [2], 83.1% (inactive); in experiment [3] it was 91.4% (inactive); in experiment [4] (setting [7]), 89.6%; in experiment [4] (setting [8]) it was 91.4%. Besides, the differential viability (reversal) in experiment [4] (H69AR cells + 2 uM doxorubicin) was 1.81% (inactive). Moreover, the results for the inhibition in experiment [5] and in experiment [6] were -0.92% (inactive) and -7.46% (inactive), respectively.
As for `O=C(CCC1COc2ccccc2O1)NCC1COc2ccccc2O1` (configuration not stated), the viability in experiment [1] is 125% (inactive); in experiment [2] it was 103% (inactive); in experiment [3], 87.8% (inactive); in experiment [4] (setting [7]), 83.4%; in experiment [4] (setting [8]), 87.8%. The differential viability (reversal) in experiment [4] (H69AR cells + 2 uM doxorubicin) was 4.35% (inactive). Further, the figures for the inhibition in experiment [5] and in experiment [6] were -6.3% (inactive) and 4.68% (inactive), respectively.
